Source: PubChem (several laboratories)
TNAP inh noacc – TNAP (human) inhibition, acceptor-free conditions. P05186. purified TNAP, CDP-star luminescence, 30 min. inhibition, % at 20 µM. 0.26% of 200,000 active;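 active = tissue-nonspecific alkaline phosphatase inhibition above about 50% at 20 µM in the single-dose screen, limit read from the data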
TNAP inh hiacc – blocks human TNAP under high phosphate acceptor concentration. P05186. purified TNAP, CDP-star luminescence, 1 M DEA. inhibition, % at 20 µM. 0.03% of 200,000 active;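 active = over 50% inhibition of tissue-nonspecific alkaline phosphatase at 20 µM in the single-dose screen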
p97 inhibitor – blocks human p97 ATPase activity. AID 1481. P55072. 0.42% of 220,000 active. inhibition, % at 8 µM. recombinant p97 ATPase, Kinase-Glo ATP luminescence, 3 h; in the data active = inhibition above about 15%
Target sequence (P55072 whole entry, looked up): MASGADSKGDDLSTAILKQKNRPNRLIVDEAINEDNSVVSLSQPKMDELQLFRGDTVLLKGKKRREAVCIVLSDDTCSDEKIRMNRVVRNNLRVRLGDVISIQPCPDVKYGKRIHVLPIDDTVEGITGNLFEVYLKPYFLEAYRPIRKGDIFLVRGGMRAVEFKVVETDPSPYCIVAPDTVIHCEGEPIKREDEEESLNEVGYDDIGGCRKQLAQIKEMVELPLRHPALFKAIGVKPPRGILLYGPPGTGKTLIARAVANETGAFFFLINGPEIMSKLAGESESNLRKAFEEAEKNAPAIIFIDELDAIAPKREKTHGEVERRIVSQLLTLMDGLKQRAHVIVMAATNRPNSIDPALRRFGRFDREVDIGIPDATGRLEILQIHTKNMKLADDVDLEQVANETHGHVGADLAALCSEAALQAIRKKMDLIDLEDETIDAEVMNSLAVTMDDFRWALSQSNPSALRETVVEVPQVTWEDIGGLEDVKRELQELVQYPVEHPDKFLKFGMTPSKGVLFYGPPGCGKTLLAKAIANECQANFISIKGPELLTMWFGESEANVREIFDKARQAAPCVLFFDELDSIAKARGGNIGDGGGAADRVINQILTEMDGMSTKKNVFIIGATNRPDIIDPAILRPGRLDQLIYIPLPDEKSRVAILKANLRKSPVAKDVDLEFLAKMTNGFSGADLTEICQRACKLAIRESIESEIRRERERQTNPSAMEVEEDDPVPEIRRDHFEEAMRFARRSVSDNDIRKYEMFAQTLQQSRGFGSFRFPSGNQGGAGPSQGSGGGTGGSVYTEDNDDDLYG
TNAP act hiacc – increases human TNAP activity under high phosphate acceptor concentration | P05186 | purified TNAP, CDP-star luminescence, 1 M DEA, 30 min; hits give high values; 0 = EDTA background, 1 = DMSO-only activity | activation factor at 20 µM | 200,000 tested, under 10 active;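 active = activation factor at least 2 at 20 µM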
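Measured by: Luminescent substrate turnover signal | Test system: Human TNAP | Input: TNAP 1/800 final | Dosing: 20 µM single point | Schedule: 30 min, room temperature | Controls: EDTA wells as negative control, DMSO wells as positive control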
PERK inhibitor – blocks human PERK kinase; Q9NZJ5; CHO PERK-DD fusion, SEAP luminescence translation reporter; inhibition, % at 5.6 µM; 0.17% of 220,000 active; AID 1416;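 active = inhibition above the mean inhibition of all tested compounds plus 3 SD, set separately per screening campaign, cut at about 2.9% in these data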;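 note: PERK kinase domain activated by AP20187 dimerizer at 100 nM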
Redox H2O2 prof – compounds producing H2O2 with reducing agent – biochemical, NIH compound library profiling, artefact control for MLSCN library redox annotation, primary screen; 0.03% of 200,000 active; activation, % at 10 µM; DTT-dependent redox cycling H2O2, phenol red/HRP absorbance; 100% = 100 µM peroxide control, 0% = buffer;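 active = activation of at least 50% relative to the plate's high and low controls in the primary single-dose screen; inactive = activation below 50%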;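 note: compound incubated with DTT at 0.8 mM final as the reducing agent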
Numbers stand for hits; n = inactive; x = not tested or not shown. Shown are actives, neighbours in structure and some others; about 0.86% of the full set was active somewhere.

SMILES	TNAP inh noacc	TNAP inh hiacc	p97 inhibitor	TNAP act hiacc	PERK inhibitor	Redox H2O2 prof
c1ccc(CSc2ccc(-c3ccccn3)nn2)nc1	54.5	n	n	n	n	n
CC1=NN(c2ccc(C)c(C)c2)C(=O)C1C(c1cccc(O)c1)C1C(=O)N(c2ccc(C)c(C)c2)N=C1C (stereo not given)	n	n	35	n	n	n
CCc1ccccc1NC(=S)N1CCC(C(=O)c2ccc(F)cc2)CC1	n	n	n	n	n	n
CCOC(=O)c1cc(-c2cccs2)[nH]n1	x	x	n	x	n	x
CCOC(=O)c1ccc(N=c2sc(C(=O)OC)cc(=O)n2Cc2ccc3c(c2)OCO3)cc1	n	n	n	n	n	n
Cc1cc(C(=O)OCC(=O)NC2CCCCC2)c(C)o1	n	n	n	n	n	51
CN(C)CCn1c(=O)n(-c2cccc(Cl)c2)c(=O)c2c3c(sc21)CCCCC3	x	x	n	x	n	x
Cc1nnc(NC(=O)CSc2ncn(-c3ccccc3)n2)s1	n	n	n	n	n	n
CN1CCN(C(=O)c2ccccc2NC(=O)Cc2ccccc2)CC1	n	n	n	n	n	n
CCc1nnc2c3cnn(-c4ccccc4)c3ncn12	53	n	n	n	n	n
Cc1cc(/C=C2/C(=N)N3C(=NC2=O)SN=C3S(C)(=O)=O)c(C)n1-c1ccccc1F	n	n	n	n	3.4	n
O=C(CCCn1c(SCC(=O)c2ccc(O)c(O)c2)nc2ccccc2c1=O)NCC1CCCO1 (stereo not given)	96.4	n	n	n	n	n
COc1cc(/C=N/NC(=O)c2cc(C34CC5CC(CC(C5)C3)C4)[nH]n2)ccc1O	54	n	n	n	n	n
Cc1nn(-c2ccccc2)c(C)c1/C=N/NC(=O)c1cc(C23CC4CC(CC(C4)C2)C3)[nH]n1	73	n	n	n	n	n
C=CCc1cccc2cc(C(=O)O)c(=O)oc12	n	n	n	n	n	n
COC(=O)c1c(N2C(=O)Nc3ccccc3N2O)sc2c1CCCC2	n	n	n	n	n	n
Cc1nn(-c2ccccc2)c(C)c1/C=N/NC(=O)c1cc(-c2cccs2)[nH]n1	84	n	n	n	n	n
CC(C)CC1C(C#N)=C(N)Oc2n[nH]c(-c3cccs3)c21 (stereo not given)	n	n	n	n	n	n
O=C(O/N=C\c1ccc(N2CCCCC2)c([N+](=O)[O-])c1)c1ccc(Cl)cc1Cl	n	n	n	n	3.0	n
Nc1c(C(=O)c2ccccc2)sc2snc(SCC(=O)c3ccccc3)c12	n	n	n	n	n	n
NNC(=O)CNC(c1ccccc1)c1cc(Br)ccc1NC(=O)CCN1CCOCC1 (stereo not given)	n	n	19	n	n	n
CCOC(=O)c1c(C)[nH]c(C)c1C(=O)CSc1nnc(-c2cc(OC)c(OC)c(OC)c2)o1	n	n	n	n	3.2	n
O=C(O)c1cc(-c2cccs2)[nH]n1	83	n	n	n	n	n
O=C1NN(c2ccccc2)C(=O)/C1=C\c1ccc(-c2cc([N+](=O)[O-])ccc2O)o1	51.8	n	n	n	n	n
C[C@@H]1O[C@@H](Oc2c(-c3cc(O)c(O)c(O)c3)oc3cc(O)cc(O)c3c2=O)[C@H](O)[C@H](O)[C@H]1O	51.5	n	n	n	n	n
SMILES	TNAP inh noacc	TNAP inh hiacc	p97 inhibitor	TNAP act hiacc	PERK inhibitor	Redox H2O2 prof
Cc1ccc(N=Nc2c(O)c3ccccc3[nH]c2=O)c(S(=O)(=O)N(C)C)c1	x	x	n	x	3.3	x
Cc1ccc(/C=C2\SC(=S)N(/N=C/c3cc([N+](=O)[O-])ccc3O)C2=O)o1	n	n	20.9	n	n	n
FC(F)(F)c1cnc2c(-c3ccccc3)n[nH]c2c1	81	n	n	n	n	n
O=C(N/N=C/c1c[nH]c2ccccc12)c1cc(-c2ccccc2)n[nH]1	87	n	n	n	n	n
COc1ccc(-c2nc(SCC(=O)Nc3cc(C)on3)n[nH]2)cc1	70.4	n	n	n	n	n
C/C(=N/OC(=O)c1cccc(Cl)c1)c1nccs1	n	n	n	n	n	n
Cc1ccc(CN2CCNC(=O)C2CC(=O)NCC(F)(F)F)o1 (stereo not given)	n	n	n	n	n	n
CSCCC1C(C#N)=C(N)Oc2n[nH]c(-c3cccs3)c21 (stereo not given)	n	n	n	n	3.1	n
CC(=O)C1=C(C)OC(N)=C(C#N)C1c1cccc2ccccc12 (stereo not given)	x	x	15	x	n	x
COc1cc(C(C#N)N2CCOCC2)ccc1O (stereo not given)	n	n	n	n	3.5	n
COc1cc(/C=C2\CC/C(=C\c3cc(OC)c(OC)c(OC)c3)C2=O)cc(OC)c1OC	n	n	n	n	n	n
c1ccc(-n2ncc3c2ncn2cnnc32)cc1	76	n	n	n	n	n
O=Cc1ccc(-c2cc(Cl)ccc2Cl)[nH]1	n	n	n	n	3.3	n
Cc1cc2cccc(C)c2nc1SCC(=O)NNC(=O)c1ccco1	n	n	n	n	n	n
O=C(NCCc1csc(-c2ccc(C(F)(F)F)cc2)n1)c1cccs1	n	n	n	n	n	n
Cn1cccc1/C=C1\SC(=Nc2ccccc2)NC1=O	x	x	n	x	n	x
Cc1cccc(S(=O)(=O)C(C#N)c2nc3ccccc3nc2N2CCCC2)c1 (stereo not given)	n	n	20.2	n	n	n
O=C(/C=C/c1ccccc1[N+](=O)[O-])NCc1ccc(Cl)cc1	n	n	n	n	n	n
COc1ccc(S(=O)(=O)NNC(=O)c2ccc(-n3c(C)ccc3C)cc2)cc1	x	x	n	x	n	x
COc1ccc(/C=N/NS(=O)(=O)c2ccc(C)cc2)cc1OC(=O)c1ccc(C)cc1	n	n	n	n	n	n
O=C(NNS(=O)(=O)c1ccc(C(=O)NC2CCCC2)cc1)c1ccncc1	n	n	n	n	n	n
OCCNc1nc(Nc2ccccc2)nc2ccccc12	n	n	n	n	n	n
CCOc1ccc(NC(=O)CSc2ccccc2N)cc1	n	n	n	n	n	n
CC(C)(C)c1ccc(C(=O)NCC(=O)OCc2ccc([N+](=O)[O-])cc2)cc1	n	n	n	n	n	n
NS(=O)(=O)c1cnccc1Nc1ccc(Cl)cc1	86.6	90.1	n	n	n	n
Cc1ccc(-c2cc(C(=O)N/N=C/c3c[nH]c4ccccc34)[nH]n2)cc1	71	n	n	n	n	n
CC(C)(C)NS(=O)(=O)c1cccc2nsnc12	x	x	n	x	3.7	n
Cc1nn(-c2ccc(F)cc2)c(N)c1C1(O)C(=O)Nc2ccccc21 (stereo not given)	n	n	n	n	n	n
COc1cc(OC)c(OC)cc1/C=N/NC(=O)CCc1c(C)n[nH]c1C	x	x	n	x	n	x
